Data reported in ChEMBL document CHEMBL4689842, “EUbOPEN Chemogenomics Library wave 1” (2021).

Test system: Fibroblast
Assay: Multiplex assay against human fibroblast
Format: toxicity, cell-based
In short: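 Phenotypes for tubulin, mitochondrial mass and membrane permeability are expressed as per cents of healthy-nucleus cells. Cells were stained live at seeding with Hoechst33342, BioTracker Green Microtubule Cytoskeleton Dye, MitoTracker Red and Annexin V Alexa Fluor 680, then imaged after compound addition on a CQ1 microscope at 37°C and 5% CO2. Machine-learning gating in CellPathfinder separated Hoechst high-intensity objects from normal cells, divided normal cells by nuclear state (healthy, pyknosed, fragmented) and divided pyknosed cells into mitotic or apoptotic.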

[1] = 12 h, 1 µM, compound concentration 1 uM, replicate 1
[2] = 12 h, 1 µM, compound concentration 1 uM, replicate 2
[3] = 12 h, 10 µM, compound concentration 10 uM, replicate 1
[4] = 12 h, 10 µM, compound concentration 10 uM, replicate 2
[5] = 24 h, 1 µM, compound concentration 1 uM, replicate 1
[6] = 24 h, 1 µM, compound concentration 1 uM, replicate 2
[7] = 24 h, 10 µM, compound concentration 10 uM, replicate 1
[8] = 24 h, 10 µM, compound concentration 10 uM, replicate 2
[9] = 48 h, 1 µM, compound concentration 1 uM, replicate 1
[10] = 48 h, 1 µM, compound concentration 1 uM, replicate 2
[11] = 48 h, 10 µM, compound concentration 10 uM, replicate 1
[12] = 48 h, 10 µM, compound concentration 10 uM, replicate 2

Cl.O=c1c2cccn2c2ccccc2n1CCCN1CCC(c2ccc(Cl)cc2)CC1
Population Apoptotic (%) [1]: 68% | Population Fragmented Nuclei (%) [1]: 21% | Population Healthy Nuclei (%) [1]: 61% | Population Hoechst High Intensity Objects (%) [1]: 12% | Population Membrane Permeable-Phenotype (%) [1]: 10% | Population Mitochondria Different-Phenotype (%) [1]: 15% | Population Mitotic Cells (%) [1]: 31% | Population Normal (%) [1]: 87% | Population Pyknosed Nuclei (%) [1]: 17% | Population Tubulin-Different-Phenotype (%) [1]: 40% | Total Cell Count [1]: 123 | Population Apoptotic (%) [2]: 60% | Population Fragmented Nuclei (%) [2]: 16% | Population Healthy Nuclei (%) [2]: 73% | Population Hoechst High Intensity Objects (%) [2]: 8% | Population Membrane Permeable-Phenotype (%) [2]: 0% | Population Mitochondria Different-Phenotype (%) [2]: 56% | Population Mitotic Cells (%) [2]: 40% | Population Normal (%) [2]: 91% | Population Pyknosed Nuclei (%) [2]: 9% | Population Tubulin-Different-Phenotype (%) [2]: 30% | Total Cell Count [2]: 119 | Population Apoptotic (%) [3]: 48% | Population Fragmented Nuclei (%) [3]: 28% | Population Healthy Nuclei (%) [3]: 42% | Population Hoechst High Intensity Objects (%) [3]: 30% | Population Membrane Permeable-Phenotype (%) [3]: 5% | Population Mitochondria Different-Phenotype (%) [3]: 52% | Population Mitotic Cells (%) [3]: 51% | Population Normal (%) [3]: 69% | Population Pyknosed Nuclei (%) [3]: 28% | Population Tubulin-Different-Phenotype (%) [3]: 84% | Total Cell Count [3]: 175 | Population Apoptotic (%) [4]: 78% | Population Fragmented Nuclei (%) [4]: 21% | Population Healthy Nuclei (%) [4]: 57% | Population Hoechst High Intensity Objects (%) [4]: 11% | Population Membrane Permeable-Phenotype (%) [4]: 74% | Population Mitochondria Different-Phenotype (%) [4]: 98% | Population Mitotic Cells (%) [4]: 21% | Population Normal (%) [4]: 89% | Population Pyknosed Nuclei (%) [4]: 21% | Population Tubulin-Different-Phenotype (%) [4]: 98% | Total Cell Count [4]: 58 | Population Apoptotic (%) [5]: 48% | Population Fragmented Nuclei (%) [5]: 28% | Population Healthy Nuclei (%) [5]: 44% | Population Hoechst High Intensity Objects (%) [5]: 11% | Population Membrane Permeable-Phenotype (%) [5]: 12% | Population Mitochondria Different-Phenotype (%) [5]: 10% | Population Mitotic Cells (%) [5]: 51% | Population Normal (%) [5]: 88% | Population Pyknosed Nuclei (%) [5]: 27% | Population Tubulin-Different-Phenotype (%) [5]: 45% | Total Cell Count [5]: 121 | Population Apoptotic (%) [6]: 25% | Population Fragmented Nuclei (%) [6]: 16% | Population Healthy Nuclei (%) [6]: 70% | Population Hoechst High Intensity Objects (%) [6]: 7% | Population Membrane Permeable-Phenotype (%) [6]: 2% | Population Mitochondria Different-Phenotype (%) [6]: 38% | Population Mitotic Cells (%) [6]: 75% | Population Normal (%) [6]: 92% | Population Pyknosed Nuclei (%) [6]: 13% | Population Tubulin-Different-Phenotype (%) [6]: 19% | Total Cell Count [6]: 147 | Population Apoptotic (%) [7]: 67% | Population Fragmented Nuclei (%) [7]: 21% | Population Healthy Nuclei (%) [7]: 49% | Population Hoechst High Intensity Objects (%) [7]: 39% | Population Membrane Permeable-Phenotype (%) [7]: 7% | Population Mitochondria Different-Phenotype (%) [7]: 40% | Population Mitotic Cells (%) [7]: 32% | Population Normal (%) [7]: 60% | Population Pyknosed Nuclei (%) [7]: 29% | Population Tubulin-Different-Phenotype (%) [7]: 63% | Total Cell Count [7]: 193 | Population Apoptotic (%) [8]: 87% | Population Fragmented Nuclei (%) [8]: 14% | Population Healthy Nuclei (%) [8]: 64% | Population Hoechst High Intensity Objects (%) [8]: 7% | Population Membrane Permeable-Phenotype (%) [8]: 72% | Population Mitochondria Different-Phenotype (%) [8]: 98% | Population Mitotic Cells (%) [8]: 12% | Population Normal (%) [8]: 92% | Population Pyknosed Nuclei (%) [8]: 20% | Population Tubulin-Different-Phenotype (%) [8]: 98% | Total Cell Count [8]: 65 | Population Apoptotic (%) [9]: 45% | Population Fragmented Nuclei (%) [9]: 43% | Population Healthy Nuclei (%) [9]: 36% | Population Hoechst High Intensity Objects (%) [9]: 14% | Population Membrane Permeable-Phenotype (%) [9]: 11% | Population Mitochondria Different-Phenotype (%) [9]: 2% | Population Mitotic Cells (%) [9]: 54% | Population Normal (%) [9]: 85% | Population Pyknosed Nuclei (%) [9]: 19% | Population Tubulin-Different-Phenotype (%) [9]: 47% | Total Cell Count [9]: 142 | Population Apoptotic (%) [10]: 66% | Population Fragmented Nuclei (%) [10]: 44% | Population Healthy Nuclei (%) [10]: 52% | Population Hoechst High Intensity Objects (%) [10]: 11% | Population Membrane Permeable-Phenotype (%) [10]: 5% | Population Mitochondria Different-Phenotype (%) [10]: 1% | Population Mitotic Cells (%) [10]: 33% | Population Normal (%) [10]: 88% | Population Pyknosed Nuclei (%) [10]: 2% | Population Tubulin-Different-Phenotype (%) [10]: 55% | Total Cell Count [10]: 120 | Population Apoptotic (%) [11]: 81% | Population Fragmented Nuclei (%) [11]: 28% | Population Healthy Nuclei (%) [11]: 50% | Population Hoechst High Intensity Objects (%) [11]: 48% | Population Membrane Permeable-Phenotype (%) [11]: 2% | Population Mitochondria Different-Phenotype (%) [11]: 46% | Population Mitotic Cells (%) [11]: 18% | Population Normal (%) [11]: 51% | Population Pyknosed Nuclei (%) [11]: 22% | Population Tubulin-Different-Phenotype (%) [11]: 78% | Total Cell Count [11]: 193 | Population Apoptotic (%) [12]: 56% | Population Fragmented Nuclei (%) [12]: 27% | Population Healthy Nuclei (%) [12]: 52% | Population Hoechst High Intensity Objects (%) [12]: 55% | Population Membrane Permeable-Phenotype (%) [12]: 3% | Population Mitochondria Different-Phenotype (%) [12]: 48% | Population Mitotic Cells (%) [12]: 44% | Population Normal (%) [12]: 44% | Population Pyknosed Nuclei (%) [12]: 19% | Population Tubulin-Different-Phenotype (%) [12]: 72% | Total Cell Count [12]: 281
